Data published in ChEMBL document CHEMBL1764997, “(Z)-3-butylidenephthalide from Ligusticum porteri , an α-glucosidase inhibitor” (J Nat Prod, 2011).
One block for each molecule: values may come before it. Activity calls are given as the source filed them. The rule behind the calls is not given here.

How the values were obtained:
[1] = tested on: Rattus norvegicus; test: Hypoglycemic activity in rat assessed as increase in insulin concentration at 5 mg/kg, iv; type: functional, organism-based; set-up: dose 5 mg/kg
[2] = tested on: Rattus norvegicus; test: Hypoglycemic activity in rat assessed as decrease in plasma glucose at 5 mg/kg, iv; type: functional, organism-based; set-up: dose 5 mg/kg
[3] = target: Alpha-glucosidase MAL62 (Saccharomyces cerevisiae) (UniProt P07265); test: (§1) Inhibition of yeast alpha-glucosidase assessed as inhibition of p-nitrophenyl-alpha-D-glucopyranoside substrate hydrolysis after 35 mins by spectroscopy
[4] = tested on: L6; test: Hypoglycemic activity in rat L6 myotubes assessed as increase in 2-deoxyglucose transport at 25 uM relative to control; type: functional
[5] = tested on: Mus musculus; test: Antihyperglycemic activity in po dosed diabetic KK-Ay mouse model; type: functional, organism-based
[6] = tested on: Mus musculus; test: Antihyperglycemic activity in ICR mouse assessed as change in blood glucose level at 20 mg/kg after 0.5 hr by oral glucose tolerance test (RVb= 59 %); type: functional
[7] = tested on: Mus musculus; test: Antidiabetic activity in streptozotocin-induced diabetic ICR mouse assessed as change in blood glucose level at 31.2 mg/kg after 2 hrs by oral glucose tolerance test (RVb= -12.9 %); type: functional
[8] = tested on: Mus musculus; test: Antidiabetic activity in streptozotocin-induced diabetic ICR mouse assessed as change in blood glucose level at 10 mg/kg after 1.5 hrs by oral sucrose tolerance test (RVb= 6.1 %); type: functional
How it was run: (§2)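 NAD (40 mg/kg ip) then STZ (100 mg/kg ip, 15 min later) diabetic male ICR mice, glucose >140 mg/dL after 7 days. Animals fasted 12 h, dosed orally in 0.05% Tween 80/saline, and given oral sucrose 2 g/kg 30 min later.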

[9] = tested on: Mus musculus; test: Antihyperglycemic activity in ICR mouse assessed as change in blood glucose level at 20 mg/kg after 2 hrs by oral glucose tolerance test (RVb= -12 %); type: functional
[10] = tested on: Mus musculus; test: Antihyperglycemic activity in ICR mouse assessed as change in blood glucose level at 10 mg/kg after 1.5 hrs by oral glucose tolerance test (RVb= 2.5 %); type: functional
[11] = tested on: Mus musculus; test: Antidiabetic activity in streptozotocin-induced diabetic ICR mouse assessed as change in blood glucose level at 56.2 mg/kg after 0.5 hr by oral glucose tolerance test (RVb= 51.9 %); type: functional
[12] = tested on: Mus musculus; test: Antihyperglycemic activity in ICR mouse assessed as change in blood glucose level at 20 mg/kg after 1 hr by oral glucose tolerance test (RVb= 1.5 %); type: functional
[13] = tested on: Mus musculus; test: Antidiabetic activity in streptozotocin-induced diabetic ICR mouse assessed as change in blood glucose level at 56.2 mg/kg after 1 hr by oral sucrose tolerance test (RVb= 11.4 %); type: functional; how it was run: as §2
[14] = tested on: Mus musculus; test: Antidiabetic activity in streptozotocin-induced diabetic ICR mouse assessed as change in blood glucose level at 56.2 mg/kg after 2 hrs by oral sucrose tolerance test (RVb= -4.3 %); type: functional; how it was run: as §2
[15] = tested on: Mus musculus; test: Antidiabetic activity in streptozotocin-induced diabetic ICR mouse assessed as change in blood glucose level at 56.2 mg/kg after 1.5 hrs by oral sucrose tolerance test (RVb= 6.1 %); type: functional; how it was run: as §2
[16] = tested on: Mus musculus; test: Antidiabetic activity in streptozotocin-induced diabetic ICR mouse assessed as change in blood glucose level at 31.2 mg/kg after 1.5 hrs by oral glucose tolerance test (RVb= 0.005 %); type: functional
[17] = tested on: Mus musculus; test: Antidiabetic activity in streptozotocin-induced diabetic ICR mouse assessed as change in blood glucose level at 31.2 mg/kg after 0.5 hr by oral glucose tolerance test (RVb= 51.9 %); type: functional
[18] = tested on: Mus musculus; test: Antihyperglycemic activity in ICR mouse assessed as change in blood glucose level at 10 mg/kg after 0.5 hr by oral glucose tolerance test (RVb= 59 %); type: functional
[19] = tested on: Mus musculus; test: Antidiabetic activity in streptozotocin-induced diabetic ICR mouse assessed as change in blood glucose level at 31.2 mg/kg after 1 hr by oral glucose tolerance test (RVb= 10.3 %); type: functional
[20] = tested on: Mus musculus; test: Antidiabetic activity in streptozotocin-induced diabetic ICR mouse assessed as change in blood glucose level at 10 mg/kg after 1 hr by oral sucrose tolerance test (RVb= 11.4 %); type: functional; how it was run: as §2
[21] = species on record: Mus musculus; test: Inhibition of alpha-glucosidase in streptozotocin-induced diabetic ICR mouse intestine assessed as lowering of blood glucose levels; type: functional, organism-based; how it was run: as §2
[22] = tested on: Mus musculus; test: Antidiabetic activity in streptozotocin-induced diabetic ICR mouse assessed as change in blood glucose level at 10 mg/kg after 1.5 hrs by oral glucose tolerance test (RVb= 0.005 %); type: functional
[23] = tested on: Mus musculus; test: Antidiabetic activity in streptozotocin-induced diabetic ICR mouse assessed as change in blood glucose level at 10 mg/kg after 0.5 hr by oral sucrose tolerance test (RVb= 56 %); type: functional; how it was run: as §2
[24] = tested on: Mus musculus; test: Antidiabetic activity in streptozotocin-induced diabetic ICR mouse assessed as change in blood glucose level at 10 mg/kg after 0.5 hr by oral glucose tolerance test (RVb= 51.9 %); type: functional
[25] = target: Alpha-glucosidase MAL62 (Saccharomyces cerevisiae, UniProt P07265); test: as §1
[26] = tested on: Mus musculus; test: Antidiabetic activity in streptozotocin-induced diabetic ICR mouse assessed as change in blood glucose level at 10 mg/kg after 2 hrs by oral glucose tolerance test (RVb= -12.9 %); type: functional
[27] = tested on: Mus musculus; test: Antihyperglycemic activity in ICR mouse assessed as change in blood glucose level at 10 mg/kg after 2 hrs by oral glucose tolerance test (RVb= -12 %); type: functional
[28] = tested on: Mus musculus; test: Antidiabetic activity in streptozotocin-induced diabetic ICR mouse assessed as change in blood glucose level at 10 mg/kg after 1 hr by oral glucose tolerance test (RVb= 10.3 %); type: functional
[29] = tested on: Mus musculus; test: Antidiabetic activity in streptozotocin-induced diabetic ICR mouse assessed as change in blood glucose level at 10 mg/kg after 2 hrs by oral sucrose tolerance test (RVb= -4.3 %); type: functional; how it was run: as §2
[30] = tested on: Mus musculus; test: Antihyperglycemic activity in ICR mouse assessed as change in blood glucose level at 10 mg/kg after 1 hr by oral glucose tolerance test (RVb= 1.5 %); type: functional
[31] = tested on: Mus musculus; test: Antidiabetic activity in streptozotocin-induced diabetic ICR mouse assessed as change in blood glucose level at 56.2 mg/kg after 0.5 hr by oral sucrose tolerance test (RVb= 56 %); type: functional; how it was run: as §2
[32] = tested on: Mus musculus; test: Antihyperglycemic activity in ICR mouse assessed as change in blood glucose level at 20 mg/kg after 1.5 hrs by oral glucose tolerance test (RVb= 2.5 %); type: functional
[33] = tested on: Mus musculus; test: Antidiabetic activity in streptozotocin-induced diabetic ICR mouse assessed as change in blood glucose level at 56.2 mg/kg after 1.5 hrs by oral glucose tolerance test (RVb= 0.005 %); type: functional
[34] = tested on: Mus musculus; test: Antidiabetic activity in streptozotocin-induced diabetic ICR mouse assessed as change in blood glucose level at 56.2 mg/kg after 2 hrs by oral glucose tolerance test (RVb= -12.9 %); type: functional
[35] = tested on: Mus musculus; test: Antidiabetic activity in streptozotocin-induced diabetic ICR mouse assessed as change in blood glucose level at 56.2 mg/kg after 1 hr by oral glucose tolerance test (RVb= 10.3 %); type: functional
[36] = tested on: Mus musculus; test: Antihyperglycemic activity in ICR mouse assessed as change in blood glucose level at 31.2 mg/kg at 1.5 hrs by oral glucose tolerance test (RVb= 2.5 %); type: functional
[37] = tested on: Mus musculus; test: Antihyperglycemic activity in ICR mouse assessed as change in blood glucose level at 56.2 mg/kg at 1.5 hrs by oral glucose tolerance test (RVb= 2.5 %); type: functional
[38] = tested on: Mus musculus; test: Antihyperglycemic activity in ICR mouse assessed as change in blood glucose level at 56.2 mg/kg at 0.5 hr by oral glucose tolerance test (RVb= 59 %); type: functional
[39] = tested on: Mus musculus; test: Antihyperglycemic activity in ICR mouse assessed as change in blood glucose level at 31.2 mg/kg after 0.5 hr by oral glucose tolerance test (RVb= 59 %); type: functional
[40] = tested on: Mus musculus; test: Antihyperglycemic activity in ICR mouse assessed as change in blood glucose level at 31.2 mg/kg at 2 hrs by oral glucose tolerance test (RVb= -12 %); type: functional
[41] = tested on: Mus musculus; test: Antihyperglycemic activity in ICR mouse assessed as change in blood glucose level at 56.2 mg/kg at 1 hr by oral glucose tolerance test (RVb= 1.5 %); type: functional
[42] = tested on: Mus musculus; test: Antihyperglycemic activity in ICR mouse assessed as change in blood glucose level at 31.2 mg/kg at 1 hr by oral glucose tolerance test (RVb= 1.5 %); type: functional
[43] = tested on: Mus musculus; test: Antihyperglycemic activity in ICR mouse assessed as change in blood glucose level at 56.2 mg/kg at 2 hrs by oral glucose tolerance test (RVb= -12 %); type: functional

Chain of Alpha-glucosidase MAL62 (Saccharomyces cerevisiae) (P07265 whole entry): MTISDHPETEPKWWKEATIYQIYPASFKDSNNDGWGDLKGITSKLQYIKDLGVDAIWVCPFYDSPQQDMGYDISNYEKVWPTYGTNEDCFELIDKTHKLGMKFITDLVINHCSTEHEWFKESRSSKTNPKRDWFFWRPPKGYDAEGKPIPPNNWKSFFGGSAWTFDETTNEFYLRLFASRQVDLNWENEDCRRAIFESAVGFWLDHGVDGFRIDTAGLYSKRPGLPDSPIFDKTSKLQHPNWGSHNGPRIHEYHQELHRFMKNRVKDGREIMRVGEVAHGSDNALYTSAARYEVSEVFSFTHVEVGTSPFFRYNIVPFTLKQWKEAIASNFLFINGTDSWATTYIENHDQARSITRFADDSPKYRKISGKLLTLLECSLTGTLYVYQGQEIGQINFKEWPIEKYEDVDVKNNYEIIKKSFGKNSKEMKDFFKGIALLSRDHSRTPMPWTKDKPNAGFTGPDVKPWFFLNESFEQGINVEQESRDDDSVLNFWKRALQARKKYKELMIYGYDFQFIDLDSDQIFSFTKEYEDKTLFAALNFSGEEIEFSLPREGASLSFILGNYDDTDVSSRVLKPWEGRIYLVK
Chain of Alpha-glucosidase MAL62 (P07265 whole entry): as above

Activity [3]: inactive
SMILES: COc1cc(/C=C/C(=O)O)ccc1O [FERULATE]
Activity [1]: Active
Activity [2]: Active
fold change (FC) [4]: 2.98
Activity [5]: Active

SMILES: CCCC=C1OC(=O)c2ccccc21 [(E)-BUTYLIDENEPHTHALIDE]
Activity [6]: 20%
Activity [7]: -9.1%
Activity [8]: 16%
Activity [9]: -23%
Activity [10]: -41%
Activity [11]: 12%
Activity [12]: -6.9%
Activity [13]: 7.6%
Activity [14]: 6.4%
Activity [15]: 2.5%
Activity [16]: -0.3%
Activity [17]: 27%
Activity [18]: -9%
Activity [19]: 3.3%
Activity [20]: 19%
inhibition [21]: Active
Activity [22]: 1.5%
Activity [23]: 41%
Activity [24]: 35%
Activity [3]: Dose-dependent effect
IC50 [25]: 2.35 mM
Ki [25]: 4.86 mM
Activity [26]: -7.4%
Activity [27]: -42%
Activity [28]: 3.5%
Activity [29]: 6.7%
Activity [30]: -24%
Activity [31]: 23%
Activity [32]: -18%
Activity [33]: -12%
Activity [34]: -21.7%
Activity [35]: -5.2%

Activity [3]: inactive
SMILES: CCC/C=C1\OC(=O)C2=C[C@H]3CC[C@]21C1C2=C(CC[C@H]13)/C(=C\CCC)OC2=O (stereo partly drawn)
Activity [7]: 8.8%
Activity [36]: -35%
Activity [11]: 57%
Activity [37]: -13%
Activity [38]: 41%
Activity [39]: 3.8%
Activity [40]: -50%
Activity [16]: 23%
Activity [17]: 44%
Activity [19]: 32%
Activity [41]: -3.8%
Activity [22]: 5.7%
Activity [24]: 32%
Activity [42]: -28%
Activity [26]: -5.5%
Activity [28]: 5.7%
Activity [33]: 25%
Activity [43]: -27%
Activity [34]: 8.9%
Activity [35]: 52%
